Screens deposited in PubChem BioAssay by several laboratories.
CYP2C19 inh: blocks human cytochrome P450 2C19; P33261; CYP2C19 Supersomes, luciferin-H EGE luminescence, 30 min; inhibition, % at 5 µM; 21% of 96,000 active; AID 778;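 active = CYP2C19 inhibition above a set limit at 5 µM in the primary screen, cut at about 50% in these data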;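 note: plate controls were negative control wells for no effect and 2.5 mM tranylcypromine positive control for full effect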
HIV Rev-RRE inh: disrupts HIV-1 Rev binding to RRE RNA; inhibition, % at 8 µM; P05866; 0.79% of 97,000 active; Rev peptide-RRE RNA binding, FRET;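 active = inhibition above the screen-wide mean plus 3 SD, cut at about 35% in these data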;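 note: 0% = median DMSO wells and 100% = median Neomycin B control wells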
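Assay system: Rev peptide and RRE RNA, both fluorescently labelled; times: 5 min preincubation and 15 min binding, 25 °C; detection: FRET, ex 480 nm, em 540 and 671 nm; read-out basis: % inhibition from 671/540 nm acceptor-to-donor ratio, scaled between controls; benchmarks: DMSO low control, neomycin B high control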
CYP2C19 act: activators of human cytochrome P450 2C19 | P33261 | recombinant CYP2C19, luciferin-H EGE luminescence; hits give high values; 0 = fully inhibited enzyme, 1 = untreated enzyme | activation factor at 5 µM | 96,000 tested, under 10 active | AID 1025;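 active = activation factor of at least 2 at 5 µM in the primary screen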;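 note: 0 = wells with 2.5 mM tranylcypromine and 1 = vehicle-only wells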
CYP2C9 inh: inhibitors of human CYP2C9 | P11712 | CYP2C9 Supersomes, luciferin-H conversion, luminescence | inhibition, % at 5 µM | 20% of 96,000 active | AID 777;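 active = blocking of liver enzyme CYP2C9 beyond about 50% at 5 µM, limit read from the data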
Target sequence (P11712 whole entry, looked up): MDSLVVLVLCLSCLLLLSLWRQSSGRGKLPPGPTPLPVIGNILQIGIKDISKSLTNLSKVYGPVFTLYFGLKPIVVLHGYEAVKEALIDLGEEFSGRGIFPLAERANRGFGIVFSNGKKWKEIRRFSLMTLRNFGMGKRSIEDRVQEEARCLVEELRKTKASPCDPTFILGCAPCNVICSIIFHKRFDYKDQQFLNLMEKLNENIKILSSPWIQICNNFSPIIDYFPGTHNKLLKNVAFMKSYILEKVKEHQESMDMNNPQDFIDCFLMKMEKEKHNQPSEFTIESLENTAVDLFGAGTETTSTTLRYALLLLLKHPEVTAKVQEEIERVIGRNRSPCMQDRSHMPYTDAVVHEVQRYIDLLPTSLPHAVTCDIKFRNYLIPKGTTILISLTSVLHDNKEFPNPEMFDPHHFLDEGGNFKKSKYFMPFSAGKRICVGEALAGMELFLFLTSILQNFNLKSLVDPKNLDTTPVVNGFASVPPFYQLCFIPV
CYP2C9 activ: increases human cytochrome P450 2C9 activity | P11712 | recombinant CYP2C9, luciferin-H conversion, luminescence; hits give high values; factor 1 = untreated enzyme, 0 = blocked | activation factor at 5 µM | 1.4% of 96,000 active | AID 1024;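 active = activation factor of 2 or more for CYP2C9 at a 5 µM dose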;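 note: 0 = sulfaphenazole-blocked wells and 1 = vehicle-only wells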
Cav3 T inh: human Cav3.2 channel inhibition, primary screen; O95180; Cav3.2-expressing cells, Fluo-4 calcium fluorescence FDSS; hits give low values; B-score at 10 µM; 4% of 100,000 active; AID 449739;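 active = single-dose well whose peak fluorescence ratio is a statistical outlier from its plate by either plate-standardised score or position-corrected B-score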
* = called active by the depositor; . = no result given. Rows were chosen to be rich in hits. Some 27% of all compounds tested hit in one or more screens of this group.

SMILES | CYP2C19 inh | HIV Rev-RRE inh | CYP2C19 act | CYP2C9 inh | CYP2C9 activ | Cav3 T inh
Cc1ccc(Nc2nc(N)nc(CN3CCN(Cc4ccc5c(c4)OCO5)CC3)n2)c(C)c1 | 52* | 9 | 0.5 | 38 | 0.6 | -0.27
O=C(CC(C(=O)N1CCc2ccccc21)n1ccnc1)NCc1ccccc1 (configuration not stated) | 100* | 5 | 0 | 73* | 0.3 | -0.13
CCOC(=O)c1sc(NC(=O)c2cc(-c3ccccc3)nc3ccccc23)c(C#N)c1C | 5 | 7 | 1 | 49 | 0.5 | -4.1*
CC(=O)c1cccc(NC(=O)CCNS(=O)(=O)c2cccc3nsnc23)c1 | 5 | 2 | 0.9 | -9 | 1.1 | 0.15
Cc1ccc2c(=O)c(C(=O)NCc3cccs3)c[nH]c2c1 | . | 8 | . | . | . | -0.68
Cc1cc(C)c(S(C)(=O)=O)c(Oc2cccc(Cl)c2)n1 | 14 | -2 | 0.9 | 12 | 0.9 | .
O=C(O)c1cc(-c2ccccn2)n[nH]1 | -14 | 7 | 1.1 | -9 | 1.1 | 0.76
COC(=O)c1cccc(-n2nnnc2SCC(=O)Nc2nc3c(s2)CCCC3)c1 | 53* | 17 | 0.5 | 29 | 0.7 | -4.8*
COCc1c(C(=O)N2CCN(c3ccc(C(F)(F)F)cn3)CC2)oc2ccccc12 | 80* | 9 | 0.2 | 7 | 0.9 | -4.7*
CCC(C)Nc1nc(SC(C(C)=O)C(C)=O)nc(N(C)C)n1 (configuration not stated) | 52* | 4 | 0.5 | 62* | 0.4 | -2.2
CCCC(=O)Nc1c(-c2cccs2)c(=O)c2ccccc2n1C | 8 | 5 | 0.9 | 43 | 0.6 | -1.9
COc1nc(NCc2ccco2)nc(N2CCC(C)CC2)n1 | 10 | 4 | 0.9 | -49 | 1.5 | .
Cn1c(C(=O)NCCc2c[nH]c3ccccc23)cc2sccc21 | 54* | -2 | 0.5 | -23 | 1.2 | -5.3*
CN1CCCC(OC(=O)CCCC(=O)OC2CCCN(C)C2)C1 (configuration not stated) | 13 | -2 | 0.9 | 20 | 0.8 | -0.48
CC(=O)CSc1nc2ccccc2s1 | 11 | 1 | 0.9 | -13 | 1.1 | 1.3
COc1ccccc1N(CN1CCCC1=O)C(=O)c1ccccc1F | 2 | 4 | 1 | 6 | 0.9 | 0.19
CCCCC(=O)Nc1nn(CC(C)C)c2nc3ccccc3cc12 | 30 | 9 | 0.7 | 29 | 0.7 | -1.5
Cc1cc(NS(=O)(=O)N(C)C)ccc1C(C)C | 90* | 0 | 0.1 | 77* | 0.2 | -0.62
FC(F)(F)c1nc(Oc2ccccc2)c2ccccc2n1 | 38 | 11 | 0.6 | 33 | 0.7 | -0.82
O=C(Nc1cccn(Cc2c(Cl)cccc2Cl)c1=O)c1ccccc1Cl | 80* | 10 | 0.2 | 67* | 0.3 | -2.9
Cc1ccc(C)c(NS(=O)(=O)c2cc(C(=O)NCCSC3CCCCC3)ccc2C)c1 | 59* | 8 | 0.4 | 79* | 0.2 | -4.5*
CCN(CC)C(=O)Cn1c(=O)n(-c2ccccc2)c(=O)n1CC(=O)N(CC)CC | 5 | 4 | 1 | -10 | 1.1 | 0.15
COC(=O)c1cc(COC(=O)c2cccnc2SC)oc1C | 12 | 13 | 0.9 | 0 | 1 | -2.1
Cc1nnc(SCCCN2C(=O)c3ccccc3C2=O)o1 | 60* | 8 | 0.4 | 28 | 0.7 | .
CCn1c(SCC(=O)OC(C)C)nnc1-c1cccc(Cl)c1 | 55* | . | 0.5 | -27 | 1.3 | -0.94
COc1ccccc1C(=O)O/N=C1/CCCc2c1ccc(OC)c2[N+](=O)[O-] | 85* | 4 | 0.1 | 51* | 0.5 | 0.72
CCOc1ccc(CCNC(=O)C2CCCN(c3nnc(-n4cccc4)s3)C2)cc1OCC (configuration not stated) | 49 | 2 | 0.5 | 60* | 0.4 | 0.75
COC(=O)C(C)N(C(=O)c1cccc(Cl)c1)c1c(C)cccc1C (configuration not stated) | 72* | 6 | 0.3 | 62* | 0.4 | -2.4
Cc1onc(-c2c(F)cccc2Cl)c1C(=O)NCCCN1CCOCC1 | 3 | -5 | 1 | 16 | 0.8 | 0.52
